Measured values from different studies.
Each line is one published result; the experiments were not run side by side.
Target: Protein kinase C delta type (PRKCD, Homo sapiens, UniProt Q05655)

| Compound | test | conditions | quantity | result |
| --- | --- | --- | --- | --- |
| Cc1ccc(NC(=O)c2ccc(C)c(C(F)(F)F)c2)cc1C#Cc1nn(C2CCC(O)CC2)c2ncnc(N)c12 (stereo not drawn) | cell-free assay | 10 µM | remaining signal | 96% |
| COc1cc2ncnc(Nc3ccc(Oc4ccccc4)cc3C)c2cc1OC | enzyme activity, inhibitor | 1 µM | inhibition | 11% |
| Cc1sc(C(=O)NC2COC2)cc1-n1cc(NC(=O)Nc2c(F)cccc2Cl)cn1 | enzyme activity, inhibitor | 10 µM | remaining activity | 98% |
| CC(C)(C)c1nc2c(s1)c1nc(N)ncc1c1ccc(NS(=O)(=O)c3c(F)cccc3F)c(F)c12 | enzyme activity, inhibitor, radiometric | 1 µM | remaining activity | 100% |
| Oc1ccc(-c2nc(-c3ccncc3)c(-c3ccc(F)cc3)[nH]2)cc1 | cell-free assay | 0.5 µM | remaining signal | 99.3% |
| Cn1cnc(Br)c1C1=CN(c2ncnc3[nH]cnc23)CCS1 | enzyme activity, inhibitor, radiometric | 50 nM | inhibition | 29% |
| Cc1ccc(C(=O)Nc2ccc(CN3CCN(C)CC3)c(C(F)(F)F)c2)cc1C#Cc1cnc2cccnn12 | enzyme activity | 23.5 nM | remaining activity | 64% |
| Cc1ccc(C(=O)NCc2ccsc2)cc1C#Cc1cn(C(C)C)c2ncnc(N)c12 | enzyme activity, inhibitor | 1 µM | activity vs control | 90% |
| Cn1cncc1C1=CN(c2ncnc3[nH]cnc23)CCS1 | enzyme activity, inhibitor, radiometric | 2 µM | inhibition | 81.1% |
| Nc1ncnc2occ(-c3ccc(NC(=O)Nc4cc(C(F)(F)F)ccc4F)cc3)c12 | cell-free assay | 20 µM | remaining signal | 14% |
| CO[C@@H](C)c1c(Nc2ccc([C@@H](N(C)C(=O)C3CCS(=O)(=O)CC3)C(F)(F)F)cc2)cnc2cc(Cl)nn12 | cell-free assay, competition with immobilised ligand | 1 µM | remaining binding | 90% |
| O=C1NC(=O)c2cc(Nc3ccc(F)cc3)c(Nc3ccc(F)cc3)cc21 | cell-free assay | 0.5 µM | remaining signal | 98.2% |
| c1ccc(N2CCN(Cc3nc4ccccc4[nH]3)CC2)nc1 | cell-free assay, competition with immobilised ligand | 1 µM | remaining binding | 100% |
| Cn1c2ccccc2c2c3c(c4c5ccccc5n(CCC#N)c4c21)CNC3=O | cell-free assay | 0.5 µM | remaining signal | 41.9% |
| CNCc1ccccc1-c1csc([C@@H](C)Nc2nc(C)nc3cc(OC)c(OC)cc23)c1 | cell-free assay, competition with immobilised ligand | 1 µM | remaining binding | 98% |
| CCCS(=O)(=O)Nc1ccc(F)c(C(=O)c2c[nH]c3ncc(-c4ccc(Cl)cc4)cc23)c1F | enzyme activity, inhibitor | 1 µM | inhibition | < 20% |
| O=C(O)[C@H]1[C@H](Cn2nnc3ccccc3c2=O)CC[C@@H]1C(=O)c1ccc(OCCC2CCOCC2)cc1 | cell-free assay, competition with immobilised ligand | 1 µM | remaining binding | 100% |
| Oc1cccc(-c2nc(N3CCOCC3)c3oc4ncccc4c3n2)c1 | cell-free assay | 0.5 µM | remaining signal | 96% |
| CC(=O)Nc1c(C(C)=O)c(=O)n(C)c2nc(-c3ccc(Cl)cc3Cl)c(-c3ccc(Cl)cc3)cc12 | cell-free assay, competition with immobilised ligand | 1 µM | remaining binding | 100% |
| CN1CC(Oc2cnc(C#N)cc2-c2ccn3nc(NC(=O)C4CC4)cc3c2)C1 | enzyme activity, inhibitor | 1 µM | inhibition | 3% |
| CS(=O)(=O)NCC[C@H](NC(=O)c1cncc2c1cnn2-c1ccc(F)cc1)c1ccnc(S(C)(=O)=O)c1 | cell-free assay, competition with immobilised ligand | 1 µM | remaining binding | 76% |
| CC(C)c1ccc(NC(=O)c2cccs2)c(-c2nc3ccccc3[nH]c2=O)c1 | enzyme activity, inhibitor | 1 µM | activity vs control | 104% |
| CSc1cccnc1N1CCN(Cc2nc3ccccc3[nH]2)CC1 | cell-free assay, competition with immobilised ligand | 1 µM | remaining binding | 100% |
| CCCOc1ccc(OC)c(F)c1C(=O)c1ccc(C(=O)N[C@@H]2CNC[C@H]2NC(=O)c2ccc3[nH]ncc3c2)cc1 | enzyme activity, inhibitor | 50 nM | remaining activity | 103% |
